Hits are enriched below; roughly 3.1% of the tested compounds scored in any of these assays.
MEKK2 WT-MEK5 = raises or lowers MEK5 binding to wildtype human MEKK2 PB1 domain. bead flow cytometry, Alexa488-MEK5 binding to MEKK2 WT; actives lie on both sides. binding response (% of control), % at 10 µM. 1.1% of 290,000 active. AID 1531; in the data active = binding response below about 67% or above about 130%
MEKK2 mut-MEK5 = signal of MEK5 binding to mutant human MEKK2 PB1 domain. bead flow cytometry, Alexa488-MEK5 binding to MEKK2 mutant. percent response, % at 10 µM. 0.35% of 290,000 active. AID 1530; in the data active = percent response above about 24%, passing the limit was not always enough
UBC13 inh = inhibitors of human UBC13 polyubiquitin chain formation; TR-FRET; inhibition, % at 20 µM; 0.47% of 330,000 active; AID 485273; in the data active = inhibition above about 45%, passing the limit was not always enough
MEKK3 PB1 HTS = MEKK3-MEK5 PB1 interaction, increase or decrease; bead-based flow cytometry, Alexa488-MEK5 binding to MEKK3; actives lie on both sides; 0 = blocked by unlabeled MEK5, 100 = vehicle; binding response (% of control), % at 10 µM; 1.4% of 290,000 active; AID 1529;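 active = binding response more than 3 SD above or below the average of its plate-row segment, actives on both sides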;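 also: Alexa488 bead fluorescence after subtracting the streptavidin-only scavenger bead signal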
Apaf-1 inh = human Apaf-1 inhibition | O14727 | reconstituted apoptosome caspase-3 activity, DEVD-Rh110 fluorescence | inhibition, % at 20 µM | 0.71% of 330,000 active; active = inhibition of at least 40% at 20 µM;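 also: plate controls were DMSO wells for no effect and DEVD-CHO caspase inhibitor wells for full effect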
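Material: reconstituted apoptosome with Apaf-1, cytochrome c, caspase-9, procaspase-3, dATP. Technique: Rh110 fluorescence intensity. Buffer or medium: pH 7.5 Hepes buffer with CHAPS, BSA, DTT. Times: 30 min plus 50 min, RT.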
PREPL inh = inhibitors of human prolyl oligopeptidase-like enzyme PREPL; inhibition, % at 5.96 µM; AID 2751; recombinant PREPL, fluorescence polarization activity-based probe; 0.68% of 320,000 active; Q4J6C6;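 also: 0% = enzyme with DMSO and 100% = wells lacking enzyme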
Target sequence (Q4J6C6 whole entry, looked up): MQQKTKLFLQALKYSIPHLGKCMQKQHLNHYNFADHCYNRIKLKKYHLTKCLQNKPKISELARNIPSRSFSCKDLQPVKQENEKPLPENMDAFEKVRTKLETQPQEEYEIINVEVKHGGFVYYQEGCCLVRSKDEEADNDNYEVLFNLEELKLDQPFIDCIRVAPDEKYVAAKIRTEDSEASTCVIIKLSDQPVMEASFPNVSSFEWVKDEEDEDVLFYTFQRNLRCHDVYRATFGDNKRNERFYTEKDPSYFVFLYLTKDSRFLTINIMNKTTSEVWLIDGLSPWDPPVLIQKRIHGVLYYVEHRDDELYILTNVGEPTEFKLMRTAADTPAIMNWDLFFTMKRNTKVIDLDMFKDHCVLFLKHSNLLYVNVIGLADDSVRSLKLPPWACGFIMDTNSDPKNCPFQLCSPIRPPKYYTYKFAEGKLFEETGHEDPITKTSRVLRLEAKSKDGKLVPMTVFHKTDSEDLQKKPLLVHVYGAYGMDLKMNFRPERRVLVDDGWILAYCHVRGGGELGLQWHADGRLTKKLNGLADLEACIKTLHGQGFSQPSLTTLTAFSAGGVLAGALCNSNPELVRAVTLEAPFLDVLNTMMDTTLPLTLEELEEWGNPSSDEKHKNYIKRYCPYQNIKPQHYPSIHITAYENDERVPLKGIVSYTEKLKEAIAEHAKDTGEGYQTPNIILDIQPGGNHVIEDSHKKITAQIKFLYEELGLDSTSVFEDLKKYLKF
PREPL confirm = confirmation of human PREPL enzyme inhibitors. shares compounds with PREPL inh. recombinant PREPL, fluorescence polarization activity probe. inhibition, % at 5.96 µM. 67% of 2,000 active. AID 2803;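 also: 0% = protein with DMSO and 100% = wells lacking protein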
Casp3 UBC13 ctr = inhibits human caspase-3 in UBC13 counter-screen; shares compounds with UBC13 inh; Recombinant caspase-3, Caspase-Glo 3/7 luminescence, 60 min; inhibition, % at 20 µM; 4% of 1,400 active; AID 488856;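 active = mean inhibition across replicates above about 26%, limit read from the data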;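 also: plate controls were DMSO with caspase-3 for no effect and DMSO wells lacking enzyme for full effect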
UBC13 conf = human UBC13 polyubiquitin inhibition, confirmed; shares compounds with UBC13 inh; UBC13 polyubiquitination, TR-FRET, biochemical; inhibition, % at 10 µM; 68% of 1,400 active; AID 488859; in the data active = inhibition above about 45%
Apaf-1 inh conf = Apaf-1 inhibition, single-dose confirmed; 25% of 1,800 active; AID 504614; reconstituted apoptosome, caspase-3 DEVD-Rh110 fluorescence; inhibition, % at 20 µM; shares compounds with Apaf-1 inh;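 active = mean inhibition of at least 40% at 20 µM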;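 also: plate controls were DMSO wells for no effect and DEVD-CHO caspase inhibitor control wells for full effect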
Rh110 interf inh = interferes with Rh110 fluorescence, flagging false Apaf-1 inhibitors; shares compounds with Apaf-1 inh; Rh110 fluorescence interference, quenched caspase reaction; activation (fluorescence interference), % at 20 µM; 1,800 tested, under 10 active;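 active = signal rise of 40% or more at 20 µM, treated as a fluorescence artifact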
Fluor interf inh = shows fluorescence interference in the Apaf-1 inhibitor assay format; shares compounds with Apaf-1 inh; fluorescence interference counterscreen, Apaf-1 assay format; IC50, µM; 460 tested, under 10 active; AID 588538; call rule not given here
* marks the source's active call; other numbers are inactive results; x = not tested or not shown; ! = not active in a repeat; [ ] = remark or other dose. Rule as the data show it, unless noted: active = inhibition above about 43%; inactive = the rest.

SMILES | MEKK2 WT-MEK5 | MEKK2 mut-MEK5 | UBC13 inh | MEKK3 PB1 HTS | Apaf-1 inh | PREPL inh | PREPL confirm | others
CCN(CC)CCC(c1cc(OC)c(OC)c(OC)c1)c1c(O)cc(OC)cc1OC (centres undefined) | 92 | 2 | 13 | 108 | -2 | 45* | 47*
C#CCOCCOCCOCCNc1nc(N2CCN(C(=O)CCCCCCCCCCNC(=O)Cn3cc(C[C@@H](C)O)nn3)CC2)nc(N2CCN(C(=O)CCCCCCCCCCNC(=O)[C@H](CCCN=C(N)N)n3cc(C[C@@H](C)CC)nn3)CC2)n1 | x | x | 124* | x | 62* | 48* | 42 | Casp3 UBC13 ctr=3;UBC13 conf=119*;Apaf-1 inh conf=36;Rh110 interf inh=6
O=C(O)c1cc(/C=N\O)ccc1OCc1ccccc1 | 116 | 9 | 5 | 120 | 3 | 8 | x
CC(NC(=O)CSc1nnnn1C1CC1)c1ccccc1Br (centres undefined) | x | x | 6 | x | -1 | -2 | x
CCOC(=O)[C@@H]1[C@H]2COc3cc(OC)ccc3[C@H]2N2C(=O)N(c3ccc(C(F)(F)F)cc3)C(=O)[C@]12C | x | x | -1 | x | 8 | -106 | x
O=C(C1=C[C@H](c2ccccc2)C[C@H](OCCCCO)O1)N1CCOCC1 | 98 | 5 | -8 | 106 | 4 | 5 | x
O=C(NCc1ccccc1)c1ccc2c(=O)[nH]c3c(C(=O)NCC4CCCO4)sc(=S)n3c2c1 (centres undefined) | 85 | -11 | 11 | 93 | 5 | 44* | 64*
C#CCOCCOCCOCCNc1nc(N2CCN(C(=O)CCCCCCCCCCNC(=O)[C@H]([C@@H](C)CC)n3cc(CCCCCN)nn3)CC2)nc(N2CCN(C(=O)CCCCCCCCCCNC(=O)[C@H]([C@@H](C)CC)n3cc(CCCCN=C(N)N)nn3)CC2)n1 | x | x | 125* | x | 71* | 63* | 57* | Casp3 UBC13 ctr=-3;UBC13 conf=128*
CCOC(=O)C1CCN(C(=O)Nc2ccc3nc(-c4ccco4)c(-c4ccco4)nc3c2)CC1 | 77 | -8 | -12 | 89 | 70* | 60* | 64*
O=C(COc1ccccc1)N(Cc1nnc(-c2ccccc2Cl)o1)C1CC1 | x | x | 0 | x | 16 | -10 | x
Cc1ccc(C2(C)NC(=O)N(CC(=O)Nc3ccc4[nH]c(=O)[nH]c4c3)C2=O)cc1 (centres undefined) | 70 | -25 | 0 | 84 | -58 | 46* | 37
Cc1ccc(Cc2c(C)nc3nc(SCC(=O)NCCCN4CCCCCC4)nn3c2C)cc1 | 234* | 37* | 103* | 103 | 38 | 53* | 42 | Casp3 UBC13 ctr=8;UBC13 conf=101*
O=C(O)c1ccccc1NS(=O)(=O)c1ccc(NN=Cc2cccc(Cl)c2)c([N+](=O)[O-])c1 | x | x | -47 | x | 6 | 53* | 45*
COc1ccc(S(=O)(=O)N2CCCC(C(=O)NCCN3CCOCC3)C2)cc1C (centres undefined) | 98 | -5 | -1 | 100 | 9 | 11 | x
c1coc(-c2nc3ccccc3nc2-c2ccco2)c1 | 83 | -13 | -11 | 76 | 32 | 32 | x
O=C(Cn1nc(-c2cccc(Cl)c2)ccc1=O)NCC1COCCO1 (centres undefined) | x | x | -15 | x | -6 | 1 | x
Cc1cc2c(N)cccc2nn1 | 95 | 1 | -42 | 100 | 97* | 68* | 11 | Apaf-1 inh conf=27;Rh110 interf inh=0
C#CCOCCOCCOCCNc1nc(N2CCN(C(=O)CCCCCCCCCCNC(=O)[C@H]([C@@H](C)CC)n3cc(CCCCCN)nn3)CC2)nc(N2CCN(C(=O)CCCCCCCCCCNC(=O)[C@H](CO)n3cc(CCCCCN)nn3)CC2)n1 | x | x | 120* | x | 71* | 50* | 51* | Casp3 UBC13 ctr=0;UBC13 conf=124*;Apaf-1 inh conf=48*;Rh110 interf inh=9;Fluor interf inh=>100
COC(=O)/C=C/c1cccc([C@H]2[C@@H]3C=CC[C@@H](C)[C@@H]3C(=O)N2Cc2ccccc2)c1 | x | x | x | x | 22 | x | x
COC(=O)c1ccc2nc(C)cc(Nc3ccc(N(C)C)cc3)c2c1 | 104 | -1 | -19 | 113 | 13 | 50* | 42
CCN1CCN(c2cc(N3CCN(C(=O)c4ccco4)CC3)c3c4c(onc24)-c2ccccc2C3=O)CC1 | 86 | -1 | -152 | 78*[inhibitor] | 42* | 70* | 68* | Apaf-1 inh conf=29;Rh110 interf inh=7
COc1cc(OC)c(C2NC(=O)CCC2[N+](=O)[O-])cc1OC (centres undefined) | 111 | 14 | -1 | 114 | 2 | 12 | x
Cc1ccc(OCC(O)Cn2c(=N)n(CCN3CCOCC3)c3ccccc32)cc1 (centres undefined) | 112 | 7 | 2 | 102 | 16 | 45* | 34
O=C(NC1CCCC1)c1ccc2nc(-c3ccco3)c(-c3ccco3)nc2c1 | x | x | -10 | x | 44* | 62* | 34 | Apaf-1 inh conf=19;Rh110 interf inh=-2
Nc1cc2nsnc2cc1Br | 99 | 2 | -84 | 101 | 98* | 46* | 32 | Apaf-1 inh conf=99*;Rh110 interf inh=6;Fluor interf inh=>100
CCC(C)N(C)C1CCN(C(=S)Nc2cccc(SC)c2)CC1 (centres undefined) | 113 | 10 | 11 | 104 | -4 | -7 | x
COc1ccc(N(CC(=O)NC2CCCCC2)C(=O)c2snc(C(N)=O)c2N)cc1 | 100 | -2 | 23 | 100 | 10 | -2 | x
CC(C)=CCC/C(C)=C/CNC(=O)CC1C[C@H](C(=O)N2CCOCC2)[C@@]2(C)c3[nH]c4ccccc4c3CCN2C1=O (some centres undefined) | x | x | 29 | x | 31 | 57* | 33
O=C(CN1C(=O)COc2ccc(S(=O)(=O)N3CCCCC3)cc21)NCc1ccc(Cl)cc1 | 101 | 2 | 1 | 102 | 12 | 4 | x

Source: PubChem
